These results are taken from ChEMBL document CHEMBL4033799, “Stable and Long-Lasting, Novel Bicyclic Peptide Plasma Kallikrein Inhibitors for the Treatment of Diabetic Macular Edema” (J Med Chem, 2018).

*1 amine or outer side, *2 acyl side, *3 side chain or, on linkers, in order; H or OH if unused. Where a SMILES comes first, the peptide text is derived from it. Bridges are numbered along the chain shown (N, C = ends). TBMB = c1c(C[*:1])cc(C[*:3])cc1C[*:2]

As a reminder, the clearance is the rate of elimination divided by the concentration. What is called half-life is how long it takes for the measured level to halve. A high value points to slow loss.

The target in series [1] is Coagulation factor XI (Homo sapiens, UniProt P03951). Briefly: Inhibition of factor 11a (unknown origin).
In series [2] the test system is Plasma. Description: Anti-coagulating activity in human plasma assessed as increase in coagulation time at 14 uM by aPTT assay relative to control. In kind it is functional.
In series [3] the test system is Rattus norvegicus. Briefly: Antiinflammatory activity in Sprague-Dawley rat assessed as inhibition carrageenan-induced paw edema at 5 mg/kg, ip pretreated for 15 mins followed by carrageenan challenge measured at 4 hrs post carrageenan challenge. In kind it is functional. Summed up: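 Male Sprague-Dawley rats got an IP pretreatment 15 min before a subplantar carrageenan injection. Paw volume was recorded at 1, 2, 4 and 6 h after carrageenan. Percent inhibition of paw edema was calculated against a vehicle-treated group.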

Series [4] has as its system Rattus norvegicus. Description: Antiinflammatory activity in Sprague-Dawley rat assessed as inhibition carrageenan-induced paw edema at 5 mg/kg, ip pretreated for 30 mins followed by carrageenan challenge measured up to 8 hrs post carrageenan challenge. In kind it is functional. (The carrageenan paw model is a standard test of acute inflammation.)
For series [5], the system named is Rattus norvegicus. Briefly: Antiinflammatory activity in Sprague-Dawley rat assessed as inhibition carrageenan-induced paw edema at 5 mg/kg, ip pretreated for 15 mins followed by carrageenan challenge measured at 1 hr post carrageenan challenge. As to conditions: read-out: INH.
Series [6] has as its system Rattus norvegicus. Description: Antiinflammatory activity in Sprague-Dawley rat assessed as inhibition carrageenan-induced paw edema at 5 mg/kg, ip pretreated for 15 mins followed by carrageenan challenge measured at 6 hrs post carrageenan challenge. In kind it is functional. Summed up:
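Male Sprague-Dawley rats received peptide IP (30, 10 or 3 mg/kg), or indomethacin IP at 5 mg/kg, 15 min before subplantar carrageenan. Paw volume was followed over time against a vehicle group.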

Series [7] deals with Rattus norvegicus. Description: Antiinflammatory activity in Sprague-Dawley rat assessed as inhibition carrageenan-induced paw edema at 5 mg/kg, ip pretreated for 15 mins followed by carrageenan challenge measured at 2 hrs post carrageenan challenge. To be noted: read-out: INH.
The nature of series [8]: Plasma clearance in Sprague-Dawley rat at 10 mg/kg, iv administered as infusion over 1 hr measured up to 240 mins post dose by LC-MS/MS analysis. In kind it is ADME, organism-based. Summed up: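 Groups of 2 male Sprague-Dawley rats; 10 mg/kg infused into the jugular vein over 1 h. Serial blood drawn via tail-vein cannulae at 5–240 min into EDTA tubes and processed to plasma. Plasma assayed by LC-MS/MS against a 16–4000 ng/mL calibration line in control rat plasma.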

Series [9] can be described thus: Inhibition of rabbit plasma kallikrein using fluorogenic H-Pro-Phe-Arg-AMC peptide as substrate preincubated for 15 mins followed by substrate addition measured by fluorescence-based assay. As to conditions: read-out: Ki(app). More on the design: species or system Oryctolagus cuniculus. Summed up:
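Assays ran at 25 °C in 50 mM Tris-HCl, 250 mM NaCl, 1.5 μM BSA, pH 7.5. PKal (nominal 1–2 nM) was preincubated 15 min with serially diluted peptide. […] Human PKal was purified from plasma; rat PKal was made in-house or bought; other species were purified in-house from kaolin-activated plasma.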

The test system of series [10] is Plasma. Description: Drug metabolism in human plasma assessed as deltaLeu6 metabolite formation at 50 uM after 18 hrs by MALDI-TOF analysis. In kind it is ADME, cell-free. Summed up: (§1)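 Peptide from a 1 mM DMSO stock was diluted to 50 μM in citrated mouse, rat or human plasma and incubated at 37 °C for up to 2 days. Samples taken at time points were quenched in 1:1 acetonitrile/methanol and centrifuged. The supernatant was mixed with ammonium bicarbonate in acetonitrile/water, and parent peptide and metabolites were detected by MALDI-TOF.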

Series [11] is described as follows: Half life in mouse plasma at 4 uM measured up to 24 hrs by LC-MS/MS analysis. In kind it is ADME, cell-free. Summed up: (§2)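 Peptide from a 0.16 mM DMSO stock was added to human, rat or mouse plasma (final 4 μM) or to homogenized human vitreous (final 1 μM), with internal standard. Samples were incubated at 37 °C for up to 24 h and extracted with water/acetonitrile/methanol 1:3:3.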

In series [12] the test system is Plasma. Briefly: Drug metabolism in human plasma assessed as deltaH7Q6 metabolite formation at 50 uM after 18 hrs by MALDI-TOF analysis. In kind it is ADME, cell-free. An outline of the steps:
as §1

Series [13] has as its system Plasma. Description: Drug metabolism in rat plasma assessed as (5R,8S,11S,14S,17S,20S,23R)-29-[[(2R)-2-acetamido-3-hydroxy-3-oxo-propyl]sulfanylmethyl]-5-amino-14-(3-amino-3-oxo-propyl)-17-(carboxymethyl)-11-(1H-imidazol-5-ylmethyl)-8,20-diisobutyl-6,9,12,15,18,21-hexaoxo-3,25-dithia-7,10,13,16,19,22-hexazabicyclo[25.3.1]hentriaconta-1(31),27,29-triene-23-carboxylic acid metabolite formation at 50 uM after 18 hrs by MALDI-TOF analysis. In kind it is ADME, cell-free. An outline of the steps: as §1

Series [14] concerns the target Plasma kallikrein (Homo sapiens, UniProt P03952). Briefly: Inhibition of human plasma kallikrein using fluorogenic H-Pro-Phe-Arg-AMC peptide as substrate preincubated for 15 mins followed by substrate addition measured by fluorescence-based assay. As to conditions: read-out: Ki(app).
A short description of series [15]: Half life in human vitreous humor at 1 uM measured up to 24 hrs by LC-MS/MS analysis. In kind it is ADME, tissue-based. Summed up: as §2
The nature of series [16]: Half life in human plasma at 4 uM measured up to 24 hrs by LC-MS/MS analysis. In kind it is ADME, cell-free. An outline of the steps:
as §2

The test system of series [17] is Plasma. Description: Drug metabolism in rat plasma assessed as (5R,8S,11S,14S,17S,20S,23R)-29-[[(2R)-2-acetamido-3-[[(1S)-1-(hydroxymethyl)-2-[[(1S)-2-[(2S)-2-[[(1S)-2-hydroxy-1-methyl-2-oxo-ethyl]carbamoyl]pyrrolidin-1-yl]-1-(1H-indol-3-ylmethyl)-2-oxo-ethyl]amino]-2-oxo-ethyl]amino]-3-oxo-propyl]sulfanylmethyl]-5-amino-14-(3-amino-3-oxo-propyl)-17-(carboxymethyl)-11-(1H-imidazol-5-ylmethyl)-8,20-diisobutyl-6,9,12,15,18,21-hexaoxo-3,25-dithia-7,10,13,16,19,22-hexazabicyclo[25.3.1]hentriaconta-1(31),27,29-triene-23-carboxylic acid metabolite formation at 50 uM after 18 hrs by MALDI-TOF analysis. In kind it is ADME, cell-free. Summed up: as §1

A short description of series [18]: Half life in rat plasma at 4 uM measured up to 24 hrs by LC-MS/MS analysis. In kind it is ADME, cell-free. An outline of the steps:
as §2

Series [19] deals with Plasma. Briefly: Drug metabolism in human plasma assessed as deltaL6H7Q6 metabolite formation at 50 uM after 18 hrs by MALDI-TOF analysis. In kind it is ADME, cell-free. Summed up: as §1
The target of series [20] is Plasma kallikrein (Rattus norvegicus, UniProt P14272). Description: Inhibition of recombinant Sprague-Dawley rat plasma kallikrein using fluorogenic H-Pro-Phe-Arg-AMC peptide as substrate preincubated for 15 mins followed by substrate addition measured by fluorescence-based assay. As to conditions: read-out: Ki(app).
Series [21] has as its target (UniProt A0A8D1M4K5). Description: Inhibition of pig plasma kallikrein using fluorogenic H-Pro-Phe-Arg-AMC peptide as substrate preincubated for 15 mins followed by substrate addition measured by fluorescence-based assay. Further details: species or system Sus scrofa. To be noted: read-out: Ki(app).
For series [22], the system named is Plasma. Description: Drug metabolism in rat plasma assessed as (5R,8S,11S,14S,17S,20S,23R)-29-[[(2R)-2-acetamido-3-[[(1S)-2-hydroxy-1-(hydroxymethyl)-2-oxo-ethyl]amino]-3-oxo-propyl]sulfanylmethyl]-5-amino-14-(3-amino-3-oxo-propyl)-17-(carboxymethyl)-11-(1H-imidazol-5-ylmethyl)-8,20-diisobutyl-6,9,12,15,18,21-hexaoxo-3,25-dithia-7,10,13,16,19,22-hexazabicyclo[25.3.1]hentriaconta-1(31),27,29-triene-23-carboxylic acid metabolite formation at 50 uM after 18 hrs by MALDI-TOF analysis. In kind it is ADME, cell-free. An outline of the steps: as §1

Chain of Plasma kallikrein (Homo sapiens, UniProt P03952) (P03952 20-390 limits assumed): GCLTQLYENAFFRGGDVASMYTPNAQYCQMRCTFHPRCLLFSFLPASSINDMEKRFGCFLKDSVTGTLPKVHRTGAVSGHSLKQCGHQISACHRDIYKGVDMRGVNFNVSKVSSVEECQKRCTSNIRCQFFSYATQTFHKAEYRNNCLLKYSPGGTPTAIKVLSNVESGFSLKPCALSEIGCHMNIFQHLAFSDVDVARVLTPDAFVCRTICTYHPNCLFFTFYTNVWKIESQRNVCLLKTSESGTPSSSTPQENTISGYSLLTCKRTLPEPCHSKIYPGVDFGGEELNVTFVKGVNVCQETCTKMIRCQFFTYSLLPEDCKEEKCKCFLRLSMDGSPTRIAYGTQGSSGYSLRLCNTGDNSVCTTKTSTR
Chain of Plasma kallikrein (Homo sapiens, UniProt P03952) (P03952 391-638 limits assumed): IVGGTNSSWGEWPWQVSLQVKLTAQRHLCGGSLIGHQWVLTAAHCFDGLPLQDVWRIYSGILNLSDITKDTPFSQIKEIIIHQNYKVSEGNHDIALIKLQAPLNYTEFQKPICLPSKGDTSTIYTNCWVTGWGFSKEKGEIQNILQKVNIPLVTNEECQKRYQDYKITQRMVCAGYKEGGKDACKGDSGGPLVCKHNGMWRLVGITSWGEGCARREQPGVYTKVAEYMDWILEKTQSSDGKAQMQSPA
Chain of Coagulation factor XI (P03951 19-387 limits assumed): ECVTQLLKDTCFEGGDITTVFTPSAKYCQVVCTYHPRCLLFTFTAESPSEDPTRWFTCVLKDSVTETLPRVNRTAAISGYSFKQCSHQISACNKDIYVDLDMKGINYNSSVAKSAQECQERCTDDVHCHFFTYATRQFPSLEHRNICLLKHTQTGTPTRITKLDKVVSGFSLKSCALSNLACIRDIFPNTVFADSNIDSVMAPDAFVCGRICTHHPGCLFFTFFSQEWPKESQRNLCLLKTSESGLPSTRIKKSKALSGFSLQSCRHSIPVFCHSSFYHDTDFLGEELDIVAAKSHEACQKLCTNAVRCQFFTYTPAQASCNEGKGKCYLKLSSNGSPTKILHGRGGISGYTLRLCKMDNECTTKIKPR
Chain of Coagulation factor XI (P03951 388-625 limits assumed): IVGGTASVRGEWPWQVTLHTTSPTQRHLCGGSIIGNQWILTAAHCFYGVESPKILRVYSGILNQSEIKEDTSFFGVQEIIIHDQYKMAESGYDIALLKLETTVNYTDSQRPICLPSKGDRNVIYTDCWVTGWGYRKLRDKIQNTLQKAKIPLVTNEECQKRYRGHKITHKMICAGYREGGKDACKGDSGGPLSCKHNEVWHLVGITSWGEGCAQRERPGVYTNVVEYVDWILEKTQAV
Chain of Plasma kallikrein (Rattus norvegicus, UniProt P14272) (P14272 20-390 limits assumed): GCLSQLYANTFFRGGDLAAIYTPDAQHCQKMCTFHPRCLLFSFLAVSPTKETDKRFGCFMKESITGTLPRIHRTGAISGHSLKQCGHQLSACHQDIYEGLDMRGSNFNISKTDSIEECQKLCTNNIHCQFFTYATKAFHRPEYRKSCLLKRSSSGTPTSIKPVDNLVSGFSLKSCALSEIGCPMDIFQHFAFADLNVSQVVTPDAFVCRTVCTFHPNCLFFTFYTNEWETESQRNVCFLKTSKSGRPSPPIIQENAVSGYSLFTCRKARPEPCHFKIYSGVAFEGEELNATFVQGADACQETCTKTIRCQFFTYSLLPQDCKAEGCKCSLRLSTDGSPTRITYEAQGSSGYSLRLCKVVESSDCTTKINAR
Chain of Plasma kallikrein (Rattus norvegicus, UniProt P14272) (P14272 391-638 limits assumed): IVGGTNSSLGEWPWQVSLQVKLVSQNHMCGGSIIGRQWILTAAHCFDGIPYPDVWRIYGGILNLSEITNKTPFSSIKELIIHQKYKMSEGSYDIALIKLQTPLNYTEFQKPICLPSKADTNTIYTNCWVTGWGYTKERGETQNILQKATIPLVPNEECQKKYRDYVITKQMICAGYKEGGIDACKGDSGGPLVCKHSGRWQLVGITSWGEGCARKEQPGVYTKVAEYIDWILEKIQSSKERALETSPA

Take `Cc1cc(Oc2nc(Oc3cccc(C(=N)N)c3)c(F)c(NC(C)CCc3ccccc3)c2F)c(C(=O)O)cc1N(C)C` (configuration not stated): in [1], the Ki amounted to 1000 nM. The “fold change (FC)” value in [2] was 2.

As for `COc1ccc2c(c1)c(CC(=O)O)c(C)n2C(=O)c1ccc(Cl)cc1` [INDOMETHACIN], the inhibition in vivo at 5 mg/kg in series [3] was found to be 54%; in series [4], 47.2%; in series [5], 79%; in [6], 48%; in series [7] it was 56%.

`CC(=O)N[C@H]1CSCc2cc3cc(c2)CSC[C@H](NC(=O)[C@H](CCCNC(=N)N)NC(=O)[C@H](C)NC(=O)[C@@H]2CCCN2C(=O)[C@H](Cc2c[nH]c4ccccc24)NC(=O)[C@H](CO)NC1=O)C(=O)N[C@@H](CC(C)C)C(=O)N[C@@H](Cc1cnc[nH]1)C(=O)N[C@@H](CCC(N)=O)C(=O)N[C@@H](CC(=O)O)C(=O)N[C@@H](CC(C)C)C(=O)N[C@H](C(=O)O)CSC3` (Ac-CSWPARCLHQDLC-OH; linker 1-7-13 via TBMB) gave a clearance in series [8] of 156 mL/min/kg. Besides, the Ki in [9] was found to be 10 nM; in [14] it was 0.15 nM; in series [20], 2 nM; in series [21] it was 3.6 nM. In addition, the Drug metabolism entry in series [10], in series [12], in [13], in series [17], in series [19] and in [22] was “Metabolite_Detected” throughout. For the same compound, the half-life at 4 µM in [11] is 1.5 h; in [16], 7 h; in series [18] it was 2.8 h. In [15], this compound displayed a half-life at 1 µM of more than 24 h.
